ABCB6 inh 2: ABCB6 transporter inhibitors, primary screen, K562-ABCB6 cells, flow cytometry, MLPCN library; fluorescence ratio to DMSO, % at 10 µM; 360,000 tested, 0.19% active; K562-ABCB6 porphyrin accumulation, 1 h; active compounds read low; ATP-binding cassette sub-family B member 6 (Homo sapiens), Q9NP58;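 active = fluorescence ratio to DMSO below 75%, the collection mean minus 3 SD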;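 note: signal is porphyrin accumulated inside mitochondria; 100% equals median channel fluorescence of DMSO control wells; lower ratio means ABCB6 inhibition with less porphyrin fluorescence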
Dynein cargo inh: inhibitors of GR-EGFP nuclear translocation, primary screen, dynein cargo transport inhibitor project, imaging, high-content, 3617.4 mouse cells. test concentration mostly 20 µM; stimulated with dexamethasone, 1 µM; active compounds read low. z-score, hits read low. 220,000 tested, 0.47% active. AID 1381, 2008;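 active = plate z-score of nuclear minus cytoplasmic receptor signal below a set negative limit, without overly bright fluorescence or cell loss, cut at about -3.5 in these data, passing the limit was not always enough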;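 note: z-score of nuclear minus cytoplasmic ring GR-EGFP intensity difference per well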
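Buffer or medium: Induction medium lacking tetracycline, stripped serum | Also added: Dexamethasone agonist, 1.0 µM final, for 30 min | Timing: 48 h induction, 1 h compound, 30 min dex at 37 °C | Detection: Formaldehyde fixation, Hoechst nuclear stain, 10x automated fluorescence imaging | Measure: Nuclear versus cytoplasmic GR-EGFP signal, averaged per well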
KCC2 mod: KCC2 cotransporter modulators, thallium flux, primary screen, cell-based, HEK293 KCC2, FluoZin-2 fluorescence, MLSMR | Solute carrier family 12 member 5 (Homo sapiens), Q9H2X9 | 190,000 tested, 2.2% active | KCC2 cells, thallium flux FluoZin-2 fluorescence | B-score of Tl+ flux slope (higher = more flux/activation; lower = inhibition) at 10 µM | AID 1456, 2008;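 active = thallium flux slope and its plate-corrected score both differing from the plate sample mean at a set confidence after two filtering rounds, in either direction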;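 note: slope of fluorescence scaled to starting intensity during 10 to 20 s after thallium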
p-CIP stab down: p/CIP-EGFP fusion destabilizers, primary screen, fluorescence, F442A cells; 290,000 tested, 0.01% active; Q05BA5; 16 h; decrease of EGFP signal, % at 10 µM;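 active = EGFP signal decrease of at least 30% at 10 µM or well 3 SD below plate mean, unless failing retest; inactive = the rest, including hits failing retest or dose response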
V-ATPase pHluor: regulators of yeast V-ATPase proton pumping, primary screen, pHLuorin cytosolic pH fluorescence | S. cerevisiae | AID 504577, 2011 | response, % at 10 µM | 350,000 tested, 0.37% active; in the data active = response mostly above about 7.3%, no sharp cut-off; inactive = mostly below about 5.4%; note: actives read high
Starred values were filed as active, the others as inactive; x = no result shown. Only a selection was taken, and hits are over-represented in it overall.

SMILES	ABCB6 inh 2	Dynein cargo inh	KCC2 mod	p-CIP stab down	V-ATPase pHluor
COC(=O)c1ccc(/C=C/c2ccc3cccc(OC(C)=O)c3n2)cc1	83	0.7	-0.0031	-17	27*
CNc1cncc(-c2ccc(OC)c(OC)c2)n1	100	x	x	x	x
Cn1nc(CC(=O)Nc2ccc(N3CCN(C(=O)OC(C)(C)C)CC3)cc2)c2ccccc2c1=O	30*	3.3	-0.081	-5	6
CCSc1nnc([C@H](Cc2ccccc2)NC(=O)OC(C)(C)C)o1	93	0.21	0.63	0	2
COc1ccc(/C=C2\SC(=O)NC2=S)cc1OC	102	-0.41	12*	-193	0
O=C(Nc1ccccc1Oc1ccccc1)[C@@H]1O[C@H](CO)[C@H](O)[C@H](O)[C@H]1O	106	x	x	x	x
CN(Cc1ccccc1)C(=S)NC(=O)C1CCCCC1	99	-0.93	14*	4	1
O=c1c2ccc(Cl)cc2[nH]c(=S)n1CCC1=CCCCC1	93	0.12	37*	5	3
CCN1CCN(C(C(=O)NC2CCCCC2)c2cc3ccccc3o2)CC1 (stereo not drawn)	98	x	x	x	x
COc1ccc(C/C(O)=C(\C#N)c2nc3ccccc3s2)cc1	96	-0.39	-1.1	-11	-1
CC1CCCN(C(C(=O)Nc2ccc3c(c2)OCCO3)c2ccccc2)C1 (stereo not drawn)	91	0.27	-1.9	0	5
Cc1nn(C)c(Oc2cccc(Cl)c2)c1C=O	74*	0.54	x	-10	-4
O=C(Cc1ccc(F)cc1)Nc1ccccc1Sc1ccccc1	102	1.8	0.34	-10	16*
O=C(CCSc1ccccc1)NC(=O)COC(=O)c1ccc(OC(F)F)cc1	97	0.12	1.4	-4	3
CCOc1ccc2nc(/N=C/c3c(C)[nH]n(-c4ccccc4)c3=O)sc2c1	97	-0.017	77*	-1	-6
O=C1C2C3C=CC(CO)(O3)C2C(=O)N1c1ccccc1-c1ccccc1 (stereo not drawn)	94	-5.7*	0.15	-7	9
COc1ccc2c(c1OC)C(CC(C)=O)N1CCc3cc4c(cc3C1C2=O)OCO4 (stereo not drawn)	105	x	x	x	x
O=C1CN(C(=O)CSc2nc3ccccc3c(=O)n2Cc2ccc(F)cc2)c2ccccc2N1	97	0.018	19*	-5	1
Cc1nc(NC(=O)COC(=O)C2CC2C)c(Cl)cc1Cl (stereo not drawn)	98	x	x	x	0
CCc1ccc(S(=O)(=O)NCc2csc(-c3ccccc3)n2)s1	117	1.3	-4.9*	-24	-3
COc1ccccc1Cc1c(C2CCCCC2)nc2c3ccccc3ccn12	122	x	x	x	x
CCc1ccc(-n2cccc2/C=C2/C(=N)N3C(=NC2=O)SN=C3S(C)(=O)=O)cc1	116	-0.59	-5.4*	-20	0
C=CCN(CC=C)C(=S)NC(=O)c1ccc(-c2ccccc2)cc1	96	1.4	31*	4	-9
CC(C)(C)NC(=O)CC1C[C@H](C(=O)N2CCOCC2)[C@@]2(C)c3[nH]c4ccccc4c3CCN2C1=O (stereo partly drawn)	98	x	x	x	0
CN1C(=O)C(=O)N(CC(=O)N2CCc3ccccc32)C1=O	134	-0.63	0.032	-13	-1
SMILES	ABCB6 inh 2	Dynein cargo inh	KCC2 mod	p-CIP stab down	V-ATPase pHluor
O=c1oc2ccccc2c(Nc2cccc(O)c2)c1[N+](=O)[O-]	94	1.9	x	-14	-1
CCc1ccc(-c2nc(CN3CCC(C(=O)N4CCN(c5ccccc5)CC4)CC3)c(C)o2)cc1	103	2.8	2*	6	-2
O=C(CCN1C(=O)C2C3C=CC(C4CC34)C2C1=O)Oc1ccc(Br)cc1 (stereo not drawn)	97	-0.34	0.23	6	13*
CCN1C(=O)C(=O)N(Cc2ccc(OC)c(F)c2)C1=O	97	x	x	-13	-3
CC1CCN(C(=S)NC(=O)c2ccccc2)CC1	102	-0.8	36*	1	1
CCCCC1=CC2=C(c3ccco3)C(=O)C(C)(OC(=O)c3ccc(OC)cc3)C(=O)C2=CN1c1ccccc1 (stereo not drawn)	119	-0.42	-0.027	-14	-3
Cc1ccc(CCNC(=O)CCNS(=O)(=O)c2ccc3c(c2)c(=O)n(C)c(=O)n3C)cc1	101	0.88	-0.18	-7	20*
